The test system of experiment [1] is HCC2429 cells. The experiment is described as follows: Apoptosis screen of peptide library. It counts as cell-based, human. The conditions noted are these: representative experiment, Figure 1A, quadruplicate. An outline of the steps:
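A library of 155 peptides (5–15 residues) spanning the 34 EGF-like repeats of the Notch3 ECD was screened. HCC2429 and HeLa cells were seeded at 3,000 cells per well in 384-well format. Annexin V Alexa Fluor 680 (1:2,200 in RPMI) and peptide solution (0.1 mg/ml in RPMI before addition) were added. After overnight incubation, fluorescence was read on an FMAT 8100 HTS system, in quadruplicate per peptide.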

Experiment [2] concerns HCC2429 cells. The experiment is described as follows: Apoptosis assay. The conditions noted are these: HCC2429, 24 hours, serum-free RPMI, flow cytometry; Figure 2D. It counts as cell-based, human. The method, boiled down:
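HCC2429 cells were exposed for 24 hours in serum-free RPMI to Notch3 ECD-derived peptides or peptide–Fc fusion proteins. The concentration was not given. Apoptotic fraction was measured with an Annexin V-FITC kit on a flow cytometer, with a γ-secretase inhibitor as positive control. Comparisons used the Wilcoxon rank-sum test, with significance at P < 0.05.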
Background: In flow cytometry, cells or beads pass a laser one at a time.

Turning to CFHGAT [Peptide N103], the “Induction of apoptosis (fluorescence, FMAT 8100 HTS)” value in the experiment on HCC2429 cells [1] was “induced apoptosis”.
With CVCVNGWTGES [Peptide N17], the “Apoptosis (Annexin V-FITC)” value in the experiment on HCC2429 cells [2] is “highest apoptotic activity”.
For the substance CATAV [Peptide N102], the “Induction of apoptosis (fluorescence, FMAT 8100 HTS)” value in the experiment on HCC2429 cells [1] was “induced apoptosis”.
The same measure, in the same setting: the value for CLNGGS [Peptide N132] was “induced apoptosis”.

The values above are taken from article PMC3210016 (Cancer research, 2010).
